ChEMBL document CHEMBL1122625, “Synthesis and antiviral/antitumor activities of certain 3-deazaguanine nucleosides and nucleotides” (J Med Chem, 1984)
The source made the active and inactive calls. The calls are words filed in the database; no cut-off is given here.

How the values were obtained:
Human alphaherpesvirus 1 = assay: In vitro antiviral activity (virus ratings (VR)) determined by comparing CPE development in drug-treated cells (T) and HSV-1 virus control cells; assay type: functional
P388 [1] = assay: In vitro antitumor activity in the culture media (that produced 50% inhibition of the P388 leukemia cell growth as compared to the untreated cells); assay type: functional; conditions: Mus musculus, read-out: ID50 (the source's name)
In short: (§1)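 L1210 or P388 cells kept in RPMI-1640 with 10% heat-inactivated fetal calf serum and seeded in tubes at 5 × 10⁴ cells/mL. Grown with compound at 4-5 log doses for 48 h at 37 °C. Cells counted electronically, growth expressed as % of untreated control tubes, and the dose giving 50% growth inhibition (ID₅₀) determined.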

[2] = system: Vesicular stomatitis virus; assay: In vitro antiviral activity (virus ratings (VR)) determined by comparing CPE development in drug-treated cells (T) and Vesicular stomatitis virus control cells; assay type: functional
Human respirovirus 3 [3] = assay: In vitro antiviral activity (virus ratings (VR)) determined by comparing CPE development in drug-treated cells (T) and Parainfluenza type 3 virus control cells.; assay type: functional
L1210 [4] = assay: In vitro antitumor activity in the culture media (that produced 50% inhibition of the L1210 leukemia cell growth as compared to the untreated cells); assay type: functional; conditions: Mus musculus, read-out: ID50 (the source's name); in short: as §1
Vaccinia virus = assay: In vitro antiviral activity (virus ratings (VR)) determined by comparing CPE development in drug-treated cells (T) and Vaccinia virus control cells; assay type: functional, Orthopoxvirus vaccinia
Human respirovirus 3 [5] = assay: In vitro antiviral activity (virus ratings (VR)) determined by comparing CPE development in drug-treated cells (T) and Parainfluenza type 3 virus control cells; assay type: functional
P388 [6] = assay: In vitro antitumor activity in the culture media (that produced 50% inhibition of the P388 leukemia cell growth as compared to the untreated cells); b=Inactive at 10E-4 M; assay type: functional, cell-based; conditions: Mus musculus
In short: (§2)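 L1210 leukemia and P388 lymphoid neoplasm cells kept in RPMI-1640 with 10% heat-inactivated fetal calf serum. Seeded at 5 × 10⁴ cells/mL, then grown 48 h at 37 °C with compound at 4-5 log doses. Growth counted by Coulter counter and expressed as % of control tubes. ID50 is the dose giving 50% growth inhibition.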

[7] = Toxic level was evaluated; None; assay type: ADME
L1210 [8] = assay: In vitro antitumor activity in the culture media (that produced 50% inhibition of the L1210 leukemia cell growth as compared to the untreated cells); b=Inactive at 10E-4 M; assay type: functional, cell-based; conditions: Mus musculus; in short: as §2
P388 [9] = assay: In vitro antitumor activity in the culture media (that produced 50% inhibition of the P388 leukemia cell growth as compared to the untreated cells); Inhibition at 10E-5; assay type: functional, Mus musculus
P388 [10] = assay: In vitro antitumor activity in the culture media (that produced 50% inhibition of the P388 leukemia cell growth as compared to the untreated cells); Inhibition at 10E-4; assay type: functional, Mus musculus
L1210 [11] = assay: In vitro antitumor activity in the culture media (that produced 50% inhibition of the L1210 leukemia cell growth as compared to the untreated cells); Inhibition at 10E-5; assay type: functional, Mus musculus
P388 [12] = assay: In vitro antitumor activity in the culture media (that produced 50% inhibition of the P388 leukemia cell growth as compared to the untreated cells); b=Inactive at 10E-4; assay type: functional, cell-based; conditions: Mus musculus; in short: as §2
[13] = system: Vesicular stomatitis virus; assay: In vitro antiviral activity (virus ratings (VR)) determined by comparing CPE development in drug-treated cells (T) and VSV virus control cells; assay type: functional

Row | SMILES | Virus rating (Human alphaherpesvirus 1) | IC50 (P388 [1]) [µM] | Virus rating [2] | Virus rating (Human respirovirus 3 [3]) | IC50 (L1210 [4]) [µM] | Virus rating (Vaccinia virus) | Virus rating (Human respirovirus 3 [5]) | ID50 (P388 [6]) | Toxic level [7] | ID50 (L1210 [8]) | Inhibition (P388 [9]) [%] | Inhibition (P388 [10]) [%] | Inhibition (L1210 [11]) [%] | ID50 (P388 [12]) | Virus rating [13]
1 | NNc1cc2ncnc-2c(O)n1N | 0.05 | 62 | 0 | 0.03 | 35 | 0.15 | – | – | – | – | – | – | – | – | –
2 | Nc1cc2ncn([C@H]3C[C@H](O)[C@@H](CO)O3)c2c(O)n1 | 0.8 | – | 1.06 | – | – | 1.42 | 0.92 | Inactive at 10^-4M | Not Active | Inactive at 10^-4M | – | – | – | – | –
3 | Nc1cc2ncn([C@@H]3C[C@H](O)[C@@H](CO)O3)c2c(O)n1 | 0.3 | – | 0.35 | 0.22 | 80 | 1.18 | – | – | – | – | 31 | – | – | – | –
4 | Nc1cc2[nH]cnc2c(=O)[nH]1 [DEZAGUANINE] | 1.4 | – | 1.55 | – | 62 | 1.55 | 0.98 | – | – | – | – | 39 | – | – | –
5 | Nc1cc2c(ncn2[C@@H]2C[C@H](O)[C@@H](CO)O2)c(O)n1 | 1 | – | 0.8 | 0.7 | – | 1.65 | – | – | Not Active | – | – | – | 45 | Inactive at 10^-4M | –
6 | Nc1cc2c(ncn2[C@@H]2O[C@H](CO)[C@@H](O)[C@H]2O)c(=O)[nH]1 | 1.4 | 16 | 1.5 | 1.18 | 18 | 1.5 | – | – | – | – | – | – | – | – | –
7 | NC(=O)c1ncn([C@@H]2O[C@H](CO)[C@@H](O)[C@H]2O)n1 [RIBAVIRIN] | 0.6 | – | 0.8 | 1.3 | – | 1.2 | – | – | Not Active | – | – | – | – | – | –
8 | Nc1cc2c(ncn2C2O[C@H](CO)[C@@H](O)[C@H]2O)c(=O)n1N (some centres not stated) | 0.25 | – | – | 0.3 | – | 1.25 | – | Inactive at 10^-4M | – | Inactive at 10^-4M | – | – | – | – | 0.45
9 | Nc1cc2c(ncn2[C@@H]2O[C@@H]3COP(=O)(O)O[C@H]3[C@H]2O)c(O)n1 | 1.02 | 45 | 1 | 0.62 | 4.1 | 1.15 | – | – | – | – | – | – | – | – | –
10 | Nc1cc2c(ncn2[C@H]2C[C@H](O)[C@@H](CO)O2)c(O)n1 | 1.28 | 42 | 1.03 | 1.45 | 20 | 1.72 | – | – | Not Active | – | – | – | – | – | –
